Drawing on BindingDB's records for doi:10.1021/acs.jmedchem.9b02004 (University of Illinois At Chicago, 2020), this text covers kinact for one molecule.

In the assay the target is T1, Acid ceramidase (Homo sapiens, UniProt Q13510).
T1 sequence (Q13510 whole entry): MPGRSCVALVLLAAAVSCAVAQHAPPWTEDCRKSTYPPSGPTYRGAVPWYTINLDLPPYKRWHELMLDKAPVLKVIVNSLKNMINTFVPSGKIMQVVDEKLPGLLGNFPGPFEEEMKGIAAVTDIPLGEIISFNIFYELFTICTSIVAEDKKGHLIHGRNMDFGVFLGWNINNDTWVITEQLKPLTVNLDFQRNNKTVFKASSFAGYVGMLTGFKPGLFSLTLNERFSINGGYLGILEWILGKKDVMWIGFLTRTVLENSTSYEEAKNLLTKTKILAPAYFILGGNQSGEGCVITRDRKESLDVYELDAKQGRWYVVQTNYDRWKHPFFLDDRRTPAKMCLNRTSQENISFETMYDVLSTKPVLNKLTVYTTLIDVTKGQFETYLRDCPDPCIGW
The assay is described as follows: Time-dependent inhibition of human acid ceramidase expressed in HEK293 cells using Rbm14-12 as substrate by fluorescence assay. The procedure, abridged:
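hAC-enriched lysates with fluorogenic substrate Rbm 14-12; vehicle 1% DMSO; time-dependent inhibition analysed for ki/KI and ki; two independent experiments, each in two technical replicates.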

The structures appear in SMILES notation.

The kinact is the rate constant of inactivation at saturating inhibitor.

With `CC(C)CNC(=O)n1c(=O)oc2cc(C3CCN(C)CC3)ccc21`, the kinact was determined as 0.0025 s⁻¹.
